# Results published in ChEMBL document CHEMBL1154352, “Toll-like receptor 7 selective synthetic oligoribonucleotide agonists: synthesis and structure-activity relationship studies” (J Med Chem, 2009).
# Active and inactive are the calls of the source. The calls are words filed in the database; no cut-off is given here.
# Assays:
# [1] = molecular target: T1, Toll-like receptor 7 (Homo sapiens) (UniProt Q9NYK1); assay: Activation of human TLR7 expressed in HEK293XL assessed as fold induction of NF-kappaB activity at 50 ug/ml after 18 hrs by reporter gene assay relative to control
# T1 sequence (whole entry): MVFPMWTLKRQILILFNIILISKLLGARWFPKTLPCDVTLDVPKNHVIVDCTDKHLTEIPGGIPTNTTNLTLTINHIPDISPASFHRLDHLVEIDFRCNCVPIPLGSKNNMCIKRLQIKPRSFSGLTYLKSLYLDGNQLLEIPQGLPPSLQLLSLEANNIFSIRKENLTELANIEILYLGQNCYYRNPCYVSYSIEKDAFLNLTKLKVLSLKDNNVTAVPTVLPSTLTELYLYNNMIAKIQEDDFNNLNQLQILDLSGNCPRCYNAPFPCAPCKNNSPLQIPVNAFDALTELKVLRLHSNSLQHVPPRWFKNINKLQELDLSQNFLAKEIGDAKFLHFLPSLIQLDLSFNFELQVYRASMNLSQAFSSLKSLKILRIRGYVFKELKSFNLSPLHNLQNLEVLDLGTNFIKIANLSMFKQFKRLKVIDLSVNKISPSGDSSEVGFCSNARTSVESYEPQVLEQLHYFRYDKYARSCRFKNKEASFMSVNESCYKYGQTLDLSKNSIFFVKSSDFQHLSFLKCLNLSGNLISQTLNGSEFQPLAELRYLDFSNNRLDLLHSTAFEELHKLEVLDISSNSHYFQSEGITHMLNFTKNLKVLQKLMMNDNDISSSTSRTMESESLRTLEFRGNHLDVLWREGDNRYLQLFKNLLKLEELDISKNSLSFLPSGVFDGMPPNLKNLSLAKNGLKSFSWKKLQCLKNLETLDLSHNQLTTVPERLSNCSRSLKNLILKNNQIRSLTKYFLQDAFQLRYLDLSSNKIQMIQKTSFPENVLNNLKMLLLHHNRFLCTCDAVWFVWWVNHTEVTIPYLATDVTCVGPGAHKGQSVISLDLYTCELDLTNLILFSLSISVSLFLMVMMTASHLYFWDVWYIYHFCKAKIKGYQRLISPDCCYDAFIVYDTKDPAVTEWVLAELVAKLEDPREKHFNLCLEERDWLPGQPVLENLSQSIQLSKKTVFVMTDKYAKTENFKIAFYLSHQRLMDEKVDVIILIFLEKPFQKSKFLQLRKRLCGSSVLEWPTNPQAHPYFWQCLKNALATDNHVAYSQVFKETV
# Procedure, shortened: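 HEK293 cells stably expressing human TLR7 or TLR8, transiently transfected with SEAP reporter plasmid; medium replaced, SIMRA compounds added, 18 h incubation. Supernatant SEAP measured by QuantiBlue; expressed as fold increase in NF-κB activity over PBS control. Tabulated data at 50 μg/mL, representative of three independent experiments.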
# [2] = organism: Homo sapiens; assay: Ratio of human TLR7 activity to human TLR8 activity
# Procedure, shortened: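 TLR7/TLR8 ratio computed from fold NF-κB (SEAP reporter) activation in HEK293 cells stably expressing human TLR7 versus TLR8, compounds at 50 μg/mL, 18 h exposure; representative of three independent experiments.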
# [3] = molecular target: T2, Toll-like receptor 9 (Mus musculus) (UniProt Q9EQU3); assay: Activation of mouse TLR9 expressed in HEK293 assessed as induction of NF-kappaB activity reporter gene assay; type: cell-based
# T2 sequence (whole entry): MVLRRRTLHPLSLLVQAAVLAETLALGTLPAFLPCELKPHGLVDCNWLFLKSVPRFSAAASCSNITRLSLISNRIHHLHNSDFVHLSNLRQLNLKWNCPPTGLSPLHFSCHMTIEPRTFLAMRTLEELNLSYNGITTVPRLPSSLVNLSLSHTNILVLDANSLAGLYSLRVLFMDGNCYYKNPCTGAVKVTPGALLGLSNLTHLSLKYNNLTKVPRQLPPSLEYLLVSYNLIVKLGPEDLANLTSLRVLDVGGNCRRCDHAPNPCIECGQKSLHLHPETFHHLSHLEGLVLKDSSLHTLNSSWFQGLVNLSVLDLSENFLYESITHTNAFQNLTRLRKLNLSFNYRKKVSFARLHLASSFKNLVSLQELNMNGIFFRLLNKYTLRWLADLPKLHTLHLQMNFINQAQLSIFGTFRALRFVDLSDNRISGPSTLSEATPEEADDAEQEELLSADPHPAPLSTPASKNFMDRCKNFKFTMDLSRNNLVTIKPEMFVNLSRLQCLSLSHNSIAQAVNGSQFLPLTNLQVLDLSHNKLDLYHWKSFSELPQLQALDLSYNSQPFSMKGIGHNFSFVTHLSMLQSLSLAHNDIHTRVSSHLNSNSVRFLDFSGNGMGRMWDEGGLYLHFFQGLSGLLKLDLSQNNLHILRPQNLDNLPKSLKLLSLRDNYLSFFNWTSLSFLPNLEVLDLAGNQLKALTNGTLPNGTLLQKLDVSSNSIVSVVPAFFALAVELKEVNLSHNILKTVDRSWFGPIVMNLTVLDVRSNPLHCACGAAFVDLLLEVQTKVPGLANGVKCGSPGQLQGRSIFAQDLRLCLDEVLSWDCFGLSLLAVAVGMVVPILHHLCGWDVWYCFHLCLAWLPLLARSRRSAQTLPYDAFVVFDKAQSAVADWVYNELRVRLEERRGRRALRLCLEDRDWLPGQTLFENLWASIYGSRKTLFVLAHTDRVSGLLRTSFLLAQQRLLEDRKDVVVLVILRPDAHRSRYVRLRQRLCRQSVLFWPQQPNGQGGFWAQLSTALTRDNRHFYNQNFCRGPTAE
# [4] = test system: Splenocyte; assay: Immunomodulatory activity in C57BL/6 mouse splenocytes bearing TLR7 receptor assessed as IL6 release at 100 ug/ml after 24 hrs by ELISA; type: functional, cell-based
# Procedure, shortened: (§1)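 C57BL/6 splenocytes in RPMI 1640 with 10% FBS, penicillin/streptomycin, 2 mM L-glutamine, plated at 5 × 10^6 cells/mL; compounds in PBS added, 37 °C for 24 h. Supernatant IL-12 and IL-6 by ELISA; representative of three independent experiments.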
# [5] = test system: Splenocyte; assay: Immunomodulatory activity in C57BL/6 mouse splenocytes bearing TLR7 receptor assessed as IL12 release at 100 ug/ml after 24 hrs by ELISA; type: functional, cell-based; procedure, shortened: as §1
# [6] = test system: PBMC; assay: Immunomodulatory activity in human PBMC assessed as induction of IL12 at 100 ug/ml after 24 hrs; type: functional, cell-based
# Procedure, shortened: (§2)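 Human PBMCs plated at 5 × 10^6 cells/mL; compounds dissolved in PBS added at various concentrations, 37 °C for 24 h. Supernatant cytokines/chemokines quantified with human Luminex multiplex kit.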
# [7] = test system: PBMC; assay: Immunomodulatory activity in human PBMC assessed as induction of TNFalpha at 100 ug/ml after 24 hrs; type: functional, cell-based; procedure, shortened: as §2
# [8] = test system: PBMC; assay: Immunomodulatory activity in human PBMC assessed as induction of IFN-alpha at 100 ug/ml after 24 hrs
SMILES,fold change (FC) [1],Ratio [2],Activity [3],Activity [4],Activity [5],Activity [6] [pg/mL],Activity [7] [pg/mL],IFN-alpha [8] [pg/mL]
Nc1ccn([C@@H]2O[C@H](COP(=O)(S)O[C@H]3[C@@H](O)[C@H](n4cnc5c(N)ncnc54)O[C@@H]3CO)[C@@H](OP(=O)(S)OC[C@H]3O[C@@H](n4ccc5c(=O)[nH]c(N)nc54)[C@H](O)[C@@H]3OP(=O)(S)OC[C@H]3O[C@@H](n4ccc(=O)[nH]c4=O)[C@H](O)[C@@H]3OP(=O)(S)OC[C@H]3O[C@@H](n4ccc5c(=O)[nH]c(N)nc54)[C@H](O)[C@@H]3OP(=O)(S)OC[C@H]3O[C@@H](n4cnc5c(N)nc(N)nc54)[C@H](O)[C@@H]3OP(=O)(S)OC[C@H]3O[C@@H](n4cnc5c(N)ncnc54)[C@H](O)[C@@H]3OP(=O)(S)OC[C@H]3O[C@@H](n4ccc5c(=O)[nH]c(N)nc54)[C@H](O)[C@@H]3OP(=O)(S)OC[C@H]3O[C@@H](n4ccc(N)nc4=O)[C@H](O)[C@@H]3OP(=O)(S)OC[C@H]3O[C@@H](n4ccc(=O)[nH]c4=O)[C@H](O)[C@@H]3OP(=O)(S)OC[C@H]3O[C@@H](n4ccc(=O)[nH]c4=O)[C@H](O)[C@@H]3OP(=O)(S)OCC(O)COP(=O)(S)O[C@H]3[C@@H](O)[C@H](n4ccc(=O)[nH]c4=O)O[C@@H]3COP(=O)(S)O[C@H]3[C@@H](O)[C@H](n4ccc(=O)[nH]c4=O)O[C@@H]3COP(=O)(S)O[C@H]3[C@@H](O)[C@H](n4ccc(N)nc4=O)O[C@@H]3COP(=O)(S)O[C@H]3[C@@H](O)[C@H](n4ccc5c(=O)[nH]c(N)nc54)O[C@@H]3COP(=O)(S)O[C@H]3[C@@H](O)[C@H](n4cnc5c(N)nc(N)nc54)O[C@@H]3COP(=O)(S)O[C@H]3[C@@H](O)[C@H](n4cnc5c(N)nc(N)nc54)O[C@@H]3COP(=O)(S)O[C@H]3[C@@H](O)[C@H](n4ccc5c(=O)[nH]c(N)nc54)O[C@@H]3COP(=O)(S)O[C@H]3[C@@H](O)[C@H](n4ccc(=O)[nH]c4=O)O[C@@H]3COP(=O)(S)O[C@H]3[C@@H](O)[C@H](n4ccc5c(=O)[nH]c(N)nc54)O[C@@H]3COP(=O)(S)O[C@H]3[C@@H](O)[C@H](n4ccc(N)nc4=O)O[C@@H]3COP(=O)(S)O[C@H]3[C@@H](O)[C@H](n4cnc5c(N)ncnc54)O[C@@H]3CO)[C@H]2O)c(=O)n1 (stereo partly specified),26.8,13.4,inactive,Active,Active,864,165,123
Nc1ccn([C@@H]2O[C@H](COP(O)(=S)O[C@H]3[C@@H](O)[C@H](n4ccc(=O)[nH]c4=O)O[C@@H]3COP(O)(=S)O[C@H]3[C@@H](O)[C@H](n4ccc(=O)[nH]c4=O)O[C@@H]3COP(O)(=S)O[C@H]3[C@@H](O)[C@H](n4ccc(N)nc4=O)O[C@@H]3COP(O)(=S)O[C@H]3[C@@H](O)[C@H](n4ccc5c(=O)[nH]c(N)nc54)O[C@@H]3COP(O)(=S)O[C@H]3[C@@H](O)[C@H](n4ccc(=O)[nH]c4=O)O[C@@H]3COP(O)(=S)O[C@H]3[C@@H](O)[C@H](n4ccc(N)nc4=O)O[C@@H]3COP(O)(=S)O[C@H]3[C@@H](O)[C@H](n4ccc5c(=O)[nH]c(N)nc54)O[C@@H]3COP(O)(=S)O[C@H]3[C@@H](O)[C@H](n4ccc(=O)[nH]c4=O)O[C@@H]3CO)[C@@H](OP(O)(=S)OC[C@H]3O[C@@H](n4ccc(=O)[nH]c4=O)[C@H](O)[C@@H]3OP(O)(=S)OC[C@H]3O[C@@H](n4ccc5c(=O)[nH]c(N)nc54)[C@H](O)[C@@H]3OP(O)(=S)OCC(O)COP(O)(=S)O[C@H]3[C@@H](O)[C@H](n4ccc5c(=O)[nH]c(N)nc54)O[C@@H]3COP(O)(=S)O[C@H]3[C@@H](O)[C@H](n4ccc(=O)[nH]c4=O)O[C@@H]3COP(O)(=S)O[C@H]3[C@@H](O)[C@H](n4ccc(N)nc4=O)O[C@@H]3COP(O)(=S)O[C@H]3[C@@H](O)[C@H](n4ccc(=O)[nH]c4=O)O[C@@H]3COP(O)(=S)O[C@H]3[C@@H](O)[C@H](n4ccc(=O)[nH]c4=O)O[C@@H]3COP(O)(=S)O[C@H]3[C@@H](O)[C@H](n4ccc(N)nc4=O)O[C@@H]3COP(O)(=S)O[C@H]3[C@@H](O)[C@H](n4ccc5c(=O)[nH]c(N)nc54)O[C@@H]3COP(O)(=S)O[C@H]3[C@@H](O)[C@H](n4ccc(=O)[nH]c4=O)O[C@@H]3COP(O)(=S)O[C@H]3[C@@H](O)[C@H](n4ccc(N)nc4=O)O[C@@H]3COP(O)(=S)O[C@H]3[C@@H](O)[C@H](n4ccc5c(=O)[nH]c(N)nc54)O[C@@H]3COP(O)(=S)O[C@H]3[C@@H](O)[C@H](n4ccc(=O)[nH]c4=O)O[C@@H]3CO)[C@H]2O)c(=O)n1 (stereo partly specified),16.1,3.4,inactive,Active,Active,1110,385,385
